The source of these data is ChEMBL document CHEMBL4043182, “On the synthesis of quinone-based BODIPY hybrids: New insights on antitumor activity and mechanism of action in cancer cells” (Bioorg Med Chem Lett, 2017).

Data set [1] deals with L929. In words: Induction of lipid peroxidation in mouse L929 cells assessed as increase in MDA levels at 2.5 to 10 uM after 24 hrs in absence of NAC by TBARS assay. The class given is cell-based. The following applies: l929, 24 h. The essentials: (§1)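 TBARS: cells were exposed 24 h, with or without 24 h prior 5 mM NAC, and lysed in Tris-HCl. Lysate was heated with TCA/0.25 M HCl and 6.7 mg/mL TBA for 15 min at 100 °C, centrifuged, and read at 532 nm. Hydrolyzed tetramethoxypropane served as standard, with values normalized to protein. H2O2 (10 µM) was the positive control. Three independent experiments in triplicate; ANOVA/Tukey.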

The test system of data set [2] is SF-295. In words: Induction of lipid peroxidation in human SF295 cells assessed as increase in MDA levels at 2.5 to 10 uM treated 24 hrs post NAC addition measured after 24 hrs by TBARS assay. It is filed as functional, cell-based. The essentials: as §1
For data set [3], the system named is HCT-116. In words: Geno-toxicity in human HCT116 cells assessed as induction of DNA damage at 2.5 to 10 uM after 24 hrs in absence of NAC by alkaline comet assay. It is filed as functional, cell-based. The essentials:
(§2)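 Alkaline comet assay after 24 h at 2.5, 5 and 10 µM, with or without 24 h pretreatment with 5 mM NAC. Cells were trypsinized and embedded in 0.75% low-melting agarose, then lysed at pH 10, 4 °C, ≥1 h. DNA was unwound 20 min at pH >13 and electrophoresed 20 min at 25 V, 300 mA (0.86 V/cm), then stained with ethidium bromide. 100 cells (2 slides) were scored in classes 0–4 for a damage index. Mean ± SEM, three independent experiments in triplicate.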

In data set [4] the test system is HCT-116. As to the kind of experiment: Antiproliferative activity against human HCT116 cells after 72 hrs by MTT assay. It is filed as functional, cell-based. As to conditions: HCT-116, 72 h. The essentials: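 MTT reduction: cancer lines plated at 0.7×10^5 to 0.3×10^6 cells/well, V79 and L929 fibroblasts at 0.5×10^5 cells/well. Compounds in DMSO (0.1%) were given for 24 h at 0.04–40.92 µM or 72 h at 0.04–8.19 µM. Fresh medium with 0.5 mg/mL MTT was added for 3 h, then formazan was dissolved in DMSO and read at 595 nm as % of control. IC50 came from nonlinear regression with 95% CI. Doxorubicin (0.001–1.06 µM) was the positive control. Triplicate, ≥3 repeats.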

In data set [5] the test system is SF-295. As to the kind of experiment: Induction of oxidative stress in human SF295 cells assessed as total intracellular thiol levels at 5 uM after 24 hrs by spectrophotometric analysis (reference value: 4.51 +/- 0.83 microg/mg). The class given is functional.
Data set [6] relates to PC-3. In words: Geno-toxicity in human PC3 cells assessed as induction of DNA damage at 2.5 to 10 uM treated 24 hrs post NAC addition measured after 24 hrs by alkaline comet assay. It is filed as functional, cell-based. The essentials: as §2
The test system of data set [7] is PC-3. As to the kind of experiment: Induction of lipid peroxidation in human PC3 cells assessed as increase in MDA levels at 2.5 to 10 uM treated 24 hrs post NAC addition measured after 24 hrs by TBARS assay. The class given is functional, cell-based. The essentials: as §1
The nature of data set [8]: Drug uptake in lysosomes of human PC3 cells at 5 uM after 10 mins by LysoTracker Red dye-based confocal microscopic analysis. As to conditions: pc-3, 10 min. It is filed as ADME, cell-based. The essentials: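 PC3 cells were grown in DMEM with 10% FBS, antibiotics and 2 mM L-glutamine at 37 °C, 5% CO2. Cells were incubated with compound (5 µM) plus LysoTracker Red or MitoTracker Red for 10 min at 37 °C. Live cells were imaged in phenol red-free DMEM by confocal microscopy with a 40X oil objective, exciting at 488 nm (compound) and 543 nm (tracker dyes).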

A short description of data set [9]: Selectivity index, ratio of IC50 for mouse L929 cells to IC50 for human PC3 cells. It is filed as functional. The essentials: (§3)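 Selectivity index is the ratio of the IC50 in a non-cancer murine line (V79 or L929) to the IC50 in the cancer line. […] MTT was 0.5 mg/mL for 3 h, formazan dissolved in DMSO and read at 595 nm as % of control. IC50s were derived by nonlinear regression; triplicate, at least three repeats.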

Data set [10] is described as follows: Selective index, ratio of IC50 for mouse L929 cells to IC50 for human SW620 cells. The essentials:
as §3

In data set [11] the test system is L929. In words: Geno-toxicity in mouse L929 cells assessed as induction of DNA damage at 2.5 to 10 uM treated 24 hrs post NAC addition measured after 24 hrs by alkaline comet assay. It is filed as cell-based. The following applies: l929, 24 h. The essentials:
as §2

Data set [12] relates to PC-3. In words: Induction of oxidative stress in human PC3 cells assessed as total GSH levels at 5 uM treated 24 hrs post NAC addition measured after 24 hrs by spectrophotometric analysis (reference value: 3.04 +/- 0.51 microg/mg). The class given is functional. The essentials:
(§4)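 Cells were pretreated 24 h with 5 mM NAC, then exposed 24 h to test compound at 5 µM. Controls received 0.1% DMSO. Extracts were prepared by sonication and HClO4 precipitation, then neutralized with KOH. Total glutathione was read by DTNB/glutathione reductase/NADPH rate at 412 nm. GSSG was measured after 4-vinylpyridine (0.1%, 1 h, RT) and GSH derived by difference. Values are normalized to protein, triplicates, three independent runs.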

Data set [13] relates to L929. As to the kind of experiment: Induction of lipid peroxidation in mouse L929 cells assessed as increase in MDA levels at 2.5 to 10 uM treated 24 hrs post NAC addition measured after 24 hrs by TBARS assay. As to conditions: l929, 24 h. The class given is cell-based. The essentials:
as §1

The test system of data set [14] is PC-3. In words: Induction of oxidative stress in human PC3 cells assessed as total GSSG levels at 5 uM treated 24 hrs post NAC addition measured after 24 hrs by spectrophotometric analysis (reference value: 1.11 +/- 0.12 microg/mg). The class given is functional. The essentials:
as §4

In data set [15] the test system is PC-3. In words: Induction of oxidative stress in human PC3 cells assessed as total GSSG levels at 5 uM after 24 hrs by spectrophotometric analysis (reference value: 1.11 +/- 0.12 microg/mg). The class given is functional.
The test system of data set [16] is L929. In words: Induction of oxidative stress in mouse L929 cells assessed as total intracellular thiol levels at 5 uM after 24 hrs by spectrophotometric analysis (reference value: 4.87 +/- 0.25 microg/mg). The following applies: l929, 24 h. The class given is cell-based.
The test system of data set [17] is PC-3. As to the kind of experiment: Cytotoxicity against human PC3 cells after 24 hrs in presence of GSH-OEt by MTT assay. It is filed as functional, cell-based. As to conditions: PC-3, 24 h. The essentials: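 24 h MTT exposure (0.04–40.92 µM in 0.1% DMSO), with or without co-treatment with GSH ethyl ester (15 mM) to gauge the ROS contribution. MTT was 0.5 mg/mL for 3 h, with formazan dissolved in DMSO and absorbance at 595 nm expressed as % of control. Triplicate, repeated at least three times.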

The subject of data set [18] is L929. In words: Induction of oxidative stress in mouse L929 cells assessed as total GSSG levels at 5 uM after 24 hrs by spectrophotometric analysis (reference value: 1.05 +/- 0.33 microg/mg). The class given is cell-based. As to conditions: l929, 24 h.
Data set [19] deals with HCT-116. As to the kind of experiment: Induction of lipid peroxidation in human HCT116 cells assessed as increase in MDA levels at 2.5 to 10 uM after 24 hrs in absence of NAC by TBARS assay. It is filed as functional, cell-based. The essentials:
as §1

Data set [20] has as its system L929. In words: Induction of oxidative stress in mouse L929 cells assessed as total intracellular thiol levels at 5 uM treated 24 hrs post NAC addition measured after 24 hrs by spectrophotometric analysis (reference value: 4.87 +/- 0.25 microg/mg). The class given is cell-based. The following applies: l929, 24 h.

The structures appear in SMILES notation. The source made the active and inactive calls. The calls are words filed in the database; no cut-off is given here.

With `CC1(C)OC2=C(C(=O)C(=O)c3ccccc32)C1n1cc(CNC2=[N+]3C(=C(c4ccccc4)c4ccc(Cl)n4[B-]3(F)F)C=C2)nn1` (stereo not given), the Activity result with L929 [1] is “Toxic”; in the data set with SF-295 [5] it was 3.44 µg/mg; in the data set with L929 [11] it was “Toxic”; in the data set with PC-3 [12] it was 3.13 µg/mg; in the data set with L929 [13] it was “Non-Toxic”; with PC-3 [14] it was 1.07 µg/mg. For the same compound, the Activity in the data set with PC-3 [15] was found to be 2.16 µg/mg; with L929 [16] it was 3.5 µg/mg; in the data set on L929 [18] it was 2.27 µg/mg; in the data set with L929 [20], 5.21 µg/mg. The result in the data set with SF-295 [2] and with PC-3 [7] was inactive. For the same compound, the result in the data set on HCT-116 [3], in the data set with PC-3 [6] and in the data set on HCT-116 [19] was Active. The results for the IC50 with HCT-116 [4] and in the data set with PC-3 [17] were 0.32 µM and 15.8 µM, respectively. For the same compound, the Drug uptake entry in data set [8] is recorded as “Metabolite_Notdetected”. Also, the figures for the Ratio IC50 in [9] and in [10] were 2.4 and 1.4, respectively.
